Among the data in ChEMBL document CHEMBL1145899, “Estrogenic potential of 2-alkyl-4-(thio)chromenone 6-O-sulfamates: potent inhibitors of human steroid sulfatase” (J Med Chem, 2003) are ED50, Stimulation and IC50 values, retold here.

The target in test [1] is T1, Estrogen receptor (Homo sapiens) (UniProt P03372).
T1 sequence (whole entry): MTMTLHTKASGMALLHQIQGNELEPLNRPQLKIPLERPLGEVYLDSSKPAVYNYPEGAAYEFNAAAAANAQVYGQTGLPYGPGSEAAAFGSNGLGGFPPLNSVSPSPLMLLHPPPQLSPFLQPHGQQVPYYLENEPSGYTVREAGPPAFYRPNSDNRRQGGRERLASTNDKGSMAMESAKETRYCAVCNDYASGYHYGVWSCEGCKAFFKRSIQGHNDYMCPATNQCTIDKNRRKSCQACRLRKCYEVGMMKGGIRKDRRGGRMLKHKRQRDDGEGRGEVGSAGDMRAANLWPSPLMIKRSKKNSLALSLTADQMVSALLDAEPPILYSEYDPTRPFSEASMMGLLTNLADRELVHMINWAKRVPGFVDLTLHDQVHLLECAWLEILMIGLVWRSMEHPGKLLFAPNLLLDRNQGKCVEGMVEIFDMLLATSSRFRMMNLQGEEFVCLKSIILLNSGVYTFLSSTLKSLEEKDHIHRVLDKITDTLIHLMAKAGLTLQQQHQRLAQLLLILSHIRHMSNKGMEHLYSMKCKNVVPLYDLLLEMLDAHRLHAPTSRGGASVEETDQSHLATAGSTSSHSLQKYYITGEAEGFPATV
The test can be described thus: Affinity of sulfamate compound for human estrogen receptor alpha. The method, boiled down: (§1)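 Fluorescence polarization competition with purified human ER; ER-α final 13 nM or ER-β final 10 nM, fluorescein-estradiol tracer 1 nM final. Compounds from DMSO or ethanol stocks, 0.5% (v/v) final solvent; room temperature 2–2.5 h; triplicate wells. Four-parameter logistic fit; ED50 = concentration giving polarization midway between +tracer/+ER and +tracer/−ER controls. Tested up to solubility limit.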

Test [2] has as its system MCF7. In words: Stimulation of MCF-7 cell proliferation at 1000 nM. Type of test: functional, Homo sapiens. The method, boiled down:
(§2)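 MCF-7 cells hormone-depleted 10 days, then seeded at 20 000 cells/cm² in phenol red-free RPMI with 2.5% charcoal-stripped FCS and held 5 days. Compound (ethanol/DMSO, ≤0.1% solvent) added day 5, refreshed day 8; sulforhodamine counts days 5 and 10; triplicate wells. % stimulation = (growth vs solvent controls ×100) − 100.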

Test [3] concerns MCF7. The test can be described thus: Stimulation of MCF-7 cell proliferation at 100 nM. The class given is functional, Homo sapiens. The method, boiled down:
as §2

Test [4] deals with MCF7. In words: Stimulation of MCF-7 cell proliferation at 10 nM. Type of test: functional, Homo sapiens. In short, it runs like this:
as §2

For test [5], the target named is Estrogen receptor beta (Homo sapiens) (UniProt Q92731). In words: Affinity of sulfamate compound for human estrogen receptor beta. The method, boiled down: as §1
Sequence of Estrogen receptor beta (Homo sapiens) (Q92731 whole entry): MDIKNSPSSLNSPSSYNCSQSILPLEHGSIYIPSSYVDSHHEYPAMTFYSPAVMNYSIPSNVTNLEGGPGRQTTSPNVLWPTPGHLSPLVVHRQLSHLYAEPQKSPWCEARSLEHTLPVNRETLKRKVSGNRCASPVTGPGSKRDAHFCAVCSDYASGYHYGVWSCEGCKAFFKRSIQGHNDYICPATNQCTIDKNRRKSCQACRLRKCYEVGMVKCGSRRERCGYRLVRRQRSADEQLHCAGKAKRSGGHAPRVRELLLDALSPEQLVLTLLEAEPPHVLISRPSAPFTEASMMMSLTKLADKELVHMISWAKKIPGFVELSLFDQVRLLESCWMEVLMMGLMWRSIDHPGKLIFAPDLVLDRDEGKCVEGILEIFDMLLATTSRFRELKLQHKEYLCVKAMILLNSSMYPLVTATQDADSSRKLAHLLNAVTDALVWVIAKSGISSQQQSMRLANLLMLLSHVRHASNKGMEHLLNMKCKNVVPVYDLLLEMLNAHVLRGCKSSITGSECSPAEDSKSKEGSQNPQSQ
The target in test [6] is T1, Estrogen receptor (Homo sapiens).
For test [7], the target named is Estrogen receptor beta (Homo sapiens) (UniProt Q92731).
The target of a further test is T2, Steryl-sulfatase (Homo sapiens, UniProt P08842).
T2 sequence (P08842 whole entry): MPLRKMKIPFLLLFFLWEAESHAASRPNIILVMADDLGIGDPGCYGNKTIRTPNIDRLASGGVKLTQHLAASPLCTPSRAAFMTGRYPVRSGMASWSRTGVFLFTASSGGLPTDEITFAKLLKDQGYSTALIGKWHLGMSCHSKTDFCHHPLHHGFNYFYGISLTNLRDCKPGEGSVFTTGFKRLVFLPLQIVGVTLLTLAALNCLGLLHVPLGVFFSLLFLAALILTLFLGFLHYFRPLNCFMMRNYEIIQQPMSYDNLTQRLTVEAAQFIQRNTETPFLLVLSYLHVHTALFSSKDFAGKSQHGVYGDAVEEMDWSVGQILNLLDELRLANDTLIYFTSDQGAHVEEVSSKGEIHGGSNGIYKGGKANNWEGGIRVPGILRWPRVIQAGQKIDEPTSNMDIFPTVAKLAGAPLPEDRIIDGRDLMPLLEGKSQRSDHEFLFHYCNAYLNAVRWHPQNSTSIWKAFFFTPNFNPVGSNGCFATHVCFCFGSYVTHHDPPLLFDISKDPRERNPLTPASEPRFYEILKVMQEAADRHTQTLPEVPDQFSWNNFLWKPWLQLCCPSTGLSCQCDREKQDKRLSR
The test can be described thus: Inhibition of steroid sulfatase. The method, boiled down:
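Purified recombinant human STS; fluorimetric assay with 4-methylumbelliferone sulfate as substrate. IC50 by nonlinear regression; mean of triplicate determinations.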

With `NS(=O)(=O)Oc1ccc2oc(CCc3ccccc3)cc(=O)c2c1`, the ED50 in test [1] and in test [5] was > 100 µM in each case. Besides, the Stimulation in the test on MCF7 [2] was determined as 45%; with MCF7 [3], 33%; in the test with MCF7 [4], 16%.
Consider `CC1(C)C(c2cc(=O)c3cc(OS(N)(=O)=O)ccc3o2)C1(C)C`, for which the figures for the Stimulation in the test on MCF7 [2], in the test with MCF7 [3] and in the test with MCF7 [4] were 120%, 85% and 52%, respectively. For the same compound, the ED50 in test [6] stood at 30 µM; in test [7] it was 47 µM.
As for `NS(=O)(=O)Oc1ccc2oc(C3CCCCCCCCCCC3)cc(=O)c2c1`, the Stimulation in the test with MCF7 [2] is reported as 118%; with MCF7 [3], 72%; in the test on MCF7 [4], 48%. For the same compound, the ED50 in test [6] is > 10 µM; in test [7], > 30 µM.
Regarding `O=c1cc(C23CC4CC(CC(C4)C2)C3)sc2ccc(O)cc12`, the ED50 was 0.21 µM in test [6] and 0.48 µM in test [7].
As to `CCCCCCCCCc1cc(=O)c2cc(OS(N)(=O)=O)ccc2o1`, the Stimulation with MCF7 [2], in the test on MCF7 [3] and with MCF7 [4] was 0% in each case. In addition, the figures for the ED50 in test [6] and in test [7] were > 50 µM and > 100 µM, respectively.
Turning to `CC(C)(C)c1cc(=O)c2cc(OS(N)(=O)=O)ccc2o1`, the Stimulation was 100% with MCF7 [2], 45% with MCF7 [3] and 12% in the test on MCF7 [4]. The ED50 in test [6] and in test [7] was > 100 µM throughout.
On to `CCCCCC12CCC(CC1)C(c1cc(=O)c3cc(O)ccc3o1)C2` (stereo unspecified), for which the ED50 in test [6] and in test [7] was > 100 µM each time.
With `C[C@]12CC[C@@H]3c4ccc(O)cc4CC[C@H]3[C@@H]1CC[C@@H]2O` [ESTRADIOL], the Stimulation with MCF7 [4] is 400%. The ED50 in test [7] came to 0.011 µM.
With `O=c1cc(C2CCCCCCCCCCC2)oc2ccc(O)cc12`, the ED50 in test [6] was 0.8 µM; in test [7] it was 1.5 µM.
With `C[C@]12CC[C@@H]3c4ccc(OS(N)(=O)=O)cc4CCC3[C@@H]1CCC2=O` (single isomer, unassigned) [EMATE], the ED50 in test [1] stood at 2.6 µM; in test [5] it was 3.7 µM. For the same compound, the results for the Stimulation in the test on MCF7 [2], in the test on MCF7 [3] and in the test with MCF7 [4] were 123%, 112% and 97%, respectively.
As for `CC(C)(C)c1cc(=O)c2cc(O)ccc2o1`, the ED50 in test [6] is 64 µM; in test [7], 69 µM.
Broadly, the IC50 is the concentration at which inhibition is half-maximal. Regarding `NS(=O)(=O)Oc1ccc2oc(C34CC5CC(CC(C5)C3)C4)cc(=O)c2c1`, the results for the Stimulation in the test with MCF7 [2], with MCF7 [3] and with MCF7 [4] were 116%, 88% and 71%, respectively. Also, the ED50 in test [6] and in test [7] was > 30 µM each time. Further, on Steryl-sulfatase, half-maximal inhibition (IC50) required 0.0056 µM.
With `NS(=O)(=O)Oc1ccc2c(c1)C(=O)CC(C13CC4CC(CC(C4)C1)C3)O2` (stereo unspecified), the values for the Stimulation in the test with MCF7 [2], with MCF7 [3] and in the test with MCF7 [4] were 130%, 90% and 79%, respectively. Besides, the ED50 is 13 µM in test [6] and 14 µM in test [7].
Consider `CCCCCCCCC(C)(C)c1cc(=O)c2cc(OS(N)(=O)=O)ccc2o1`, for which the Stimulation with MCF7 [2], in the test on MCF7 [3] and with MCF7 [4] was 0% each time. For the same compound, the ED50 is > 30 µM in test [6] and > 100 µM in test [7].
On to `O=c1cc(C23CC4CC(CC(C4)C2)C3)oc2ccc(O)cc12`, for which the ED50 was determined as 1.5 µM in test [6] and 1.4 µM in test [7].
With `O=C1CC(C23CC4CC(CC(C4)C2)C3)Oc2ccc(O)cc21` (stereo unspecified), the ED50 in test [6] came out at 0.1 µM; in test [7] it was 0.035 µM.
In the case of `CCCCCCCCC(C)(C)c1cc(=O)c2cc(O)ccc2o1`, the ED50 in test [6] and in test [7] was > 100 µM each time.
With `CCCCCCCCCc1cc(=O)c2cc(O)ccc2o1`, the ED50 in test [6] and in test [7] was > 100 µM each time.
`CC1(C)C(c2cc(=O)c3cc(O)ccc3o2)C1(C)C`: the ED50 in test [6] is 0.9 µM; in test [7], 2.6 µM.
As to `NS(=O)(=O)Oc1ccc2sc(C34CC5CC(CC(C5)C3)C4)cc(=O)c2c1`, the results for the Stimulation with MCF7 [2], with MCF7 [3] and in the test on MCF7 [4] were 120%, 99% and 78%, respectively. Further, the figures for the ED50 in test [6] and in test [7] were 4.8 µM and 18 µM, respectively.
